Read-outs that look alike come from different tables or passages of the source.
Columns and labels:
BCRP (ABCG2) = target: T1, BCRP (ABCG2) (Homo sapiens, UniProt Q9UNQ0); format: cell-based; details: for Percent Inhibition (%) of the fluorescent substrate: BCRP, mitoxantrone efflux, human cancer cells
T1 sequence (Q9UNQ0 1-655): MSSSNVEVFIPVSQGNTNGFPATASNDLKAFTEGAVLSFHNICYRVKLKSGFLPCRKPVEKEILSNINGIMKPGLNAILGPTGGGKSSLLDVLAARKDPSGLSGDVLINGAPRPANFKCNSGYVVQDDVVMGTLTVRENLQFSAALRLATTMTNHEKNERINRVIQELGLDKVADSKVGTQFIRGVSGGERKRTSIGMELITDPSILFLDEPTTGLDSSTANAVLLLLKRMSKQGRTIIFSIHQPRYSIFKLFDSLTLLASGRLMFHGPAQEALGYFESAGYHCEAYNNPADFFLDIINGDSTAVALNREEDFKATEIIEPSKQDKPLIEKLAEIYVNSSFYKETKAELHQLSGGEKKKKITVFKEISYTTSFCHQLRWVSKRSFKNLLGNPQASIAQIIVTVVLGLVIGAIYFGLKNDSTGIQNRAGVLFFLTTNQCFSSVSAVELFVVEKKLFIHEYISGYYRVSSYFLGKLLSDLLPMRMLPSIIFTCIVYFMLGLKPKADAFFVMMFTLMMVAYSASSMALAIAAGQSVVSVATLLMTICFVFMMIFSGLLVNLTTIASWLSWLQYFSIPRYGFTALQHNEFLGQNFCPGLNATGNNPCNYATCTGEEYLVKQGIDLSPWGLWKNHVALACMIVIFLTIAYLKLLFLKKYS
In short: (§1)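 Human cancer cells overexpressing a transporter, plus parental cells, were analysed by flow cytometry for efflux of a fluorescent probe: rhodamine-123 for P-gp, mitoxantrone for BCRP, calcein-AM for MRP1. Conditions were untreated parental cells, expressing cells with a transporter-specific inhibitor, expressing cells with test compound at 20 or 50 µM, and untreated expressing cells. Fluorescence was recorded on 10,000 cells and expressed as percent inhibition.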

P-gp (ABCB1) = P-gp (ABCB1) (Homo sapiens, UniProt P08183); format: cell-based; details: for Percent Inhibition (%) of the fluorescent substrate: P-gp, rhodamine-123 efflux, human cancer cells
P-gp (ABCB1), sequence (P08183 whole entry): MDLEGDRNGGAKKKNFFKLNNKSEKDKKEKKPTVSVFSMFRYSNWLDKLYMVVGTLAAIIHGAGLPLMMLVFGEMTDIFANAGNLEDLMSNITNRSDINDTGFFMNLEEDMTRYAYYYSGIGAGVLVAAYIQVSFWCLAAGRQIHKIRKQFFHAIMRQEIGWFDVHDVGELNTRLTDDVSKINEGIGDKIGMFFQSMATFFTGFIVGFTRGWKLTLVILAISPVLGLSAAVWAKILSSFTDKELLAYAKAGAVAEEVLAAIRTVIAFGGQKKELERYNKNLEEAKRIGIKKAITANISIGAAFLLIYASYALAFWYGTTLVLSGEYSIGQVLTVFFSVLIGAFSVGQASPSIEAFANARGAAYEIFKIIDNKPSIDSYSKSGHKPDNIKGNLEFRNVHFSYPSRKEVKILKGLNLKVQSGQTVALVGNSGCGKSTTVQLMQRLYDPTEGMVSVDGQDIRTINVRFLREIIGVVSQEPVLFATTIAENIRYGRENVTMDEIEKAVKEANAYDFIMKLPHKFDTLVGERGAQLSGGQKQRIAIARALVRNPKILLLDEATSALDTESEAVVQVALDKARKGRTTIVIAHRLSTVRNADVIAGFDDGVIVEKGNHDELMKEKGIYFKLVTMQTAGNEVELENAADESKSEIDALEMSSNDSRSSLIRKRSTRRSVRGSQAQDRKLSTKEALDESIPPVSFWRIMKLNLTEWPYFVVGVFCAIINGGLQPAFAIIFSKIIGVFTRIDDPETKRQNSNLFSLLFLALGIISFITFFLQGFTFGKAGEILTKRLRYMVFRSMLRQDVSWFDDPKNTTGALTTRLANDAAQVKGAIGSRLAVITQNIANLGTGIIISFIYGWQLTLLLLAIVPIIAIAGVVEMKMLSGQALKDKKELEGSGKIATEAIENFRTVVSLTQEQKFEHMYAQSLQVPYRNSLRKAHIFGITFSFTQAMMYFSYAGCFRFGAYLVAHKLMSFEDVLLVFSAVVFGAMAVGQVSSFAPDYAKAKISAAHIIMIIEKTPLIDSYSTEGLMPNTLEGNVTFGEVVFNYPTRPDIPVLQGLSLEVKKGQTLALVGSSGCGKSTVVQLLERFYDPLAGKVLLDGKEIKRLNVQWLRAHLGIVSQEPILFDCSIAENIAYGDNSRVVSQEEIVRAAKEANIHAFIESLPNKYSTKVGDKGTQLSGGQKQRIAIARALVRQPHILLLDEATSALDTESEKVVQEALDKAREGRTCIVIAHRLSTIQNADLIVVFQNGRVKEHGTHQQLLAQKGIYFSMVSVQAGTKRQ
In short: as §1

MRP1 (ABCC1) = MRP1 (ABCC1) (Homo sapiens, UniProt P33527); format: cell-based; details: for Percent Inhibition (%) of the fluorescent substrate: Mrp1, calcein-AM efflux, human cancer cells
MRP1 (ABCC1), sequence (P33527 whole entry): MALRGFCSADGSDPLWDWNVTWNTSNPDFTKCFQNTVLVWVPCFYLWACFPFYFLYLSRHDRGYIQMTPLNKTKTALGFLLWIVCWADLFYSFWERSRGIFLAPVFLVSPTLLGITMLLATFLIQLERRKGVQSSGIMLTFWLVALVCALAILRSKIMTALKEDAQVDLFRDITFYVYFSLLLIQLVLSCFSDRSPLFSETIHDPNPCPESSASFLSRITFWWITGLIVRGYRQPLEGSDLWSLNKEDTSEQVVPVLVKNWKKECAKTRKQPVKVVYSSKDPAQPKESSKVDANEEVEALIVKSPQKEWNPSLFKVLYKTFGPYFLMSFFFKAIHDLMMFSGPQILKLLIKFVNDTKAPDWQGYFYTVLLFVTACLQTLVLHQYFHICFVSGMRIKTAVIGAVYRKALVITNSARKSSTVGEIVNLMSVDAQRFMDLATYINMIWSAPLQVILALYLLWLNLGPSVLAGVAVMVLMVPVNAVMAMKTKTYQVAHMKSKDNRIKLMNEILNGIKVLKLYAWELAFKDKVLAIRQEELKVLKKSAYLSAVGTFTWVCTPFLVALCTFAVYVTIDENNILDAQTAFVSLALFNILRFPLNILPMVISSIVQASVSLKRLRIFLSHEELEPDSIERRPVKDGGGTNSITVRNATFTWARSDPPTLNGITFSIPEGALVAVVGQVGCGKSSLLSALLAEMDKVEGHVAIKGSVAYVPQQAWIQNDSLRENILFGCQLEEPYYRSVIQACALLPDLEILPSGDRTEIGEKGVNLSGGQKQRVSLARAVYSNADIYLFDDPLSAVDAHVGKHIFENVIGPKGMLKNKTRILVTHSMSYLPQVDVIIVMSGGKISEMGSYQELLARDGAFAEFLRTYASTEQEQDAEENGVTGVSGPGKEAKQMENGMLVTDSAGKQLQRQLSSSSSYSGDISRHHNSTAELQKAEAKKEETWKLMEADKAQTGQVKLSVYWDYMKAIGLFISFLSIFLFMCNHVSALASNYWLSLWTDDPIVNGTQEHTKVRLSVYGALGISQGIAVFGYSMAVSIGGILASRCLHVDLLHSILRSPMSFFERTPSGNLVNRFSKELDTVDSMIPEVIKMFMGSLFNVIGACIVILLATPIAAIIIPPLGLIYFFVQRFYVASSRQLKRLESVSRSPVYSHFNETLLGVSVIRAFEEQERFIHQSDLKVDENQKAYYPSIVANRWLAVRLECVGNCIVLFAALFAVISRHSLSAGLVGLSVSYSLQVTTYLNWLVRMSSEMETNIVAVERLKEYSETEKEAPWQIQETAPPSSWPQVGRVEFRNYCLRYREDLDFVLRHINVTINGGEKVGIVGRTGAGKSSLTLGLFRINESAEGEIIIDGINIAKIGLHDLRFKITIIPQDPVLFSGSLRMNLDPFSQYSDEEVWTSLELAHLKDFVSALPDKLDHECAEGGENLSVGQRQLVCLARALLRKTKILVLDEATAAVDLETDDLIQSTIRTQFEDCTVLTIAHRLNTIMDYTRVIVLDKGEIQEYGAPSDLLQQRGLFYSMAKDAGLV
In short: as §1

[1] = humans, ref Ryu et al., 2007, cited from earlier work
P-gp [2] = target: P-gp (Mus musculus, UniProt P21447); assay: Ex vivo brain to plasma ratio of parent radioligand in P-gp knockout mice; details: P-gp KO mice, 30 min after iv injection, n=3
In short: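 Wild-type, P-gp KO, BCRP KO and P-gp/BCRP KO mice (n=3 per group, 25.3 ± 1.2 g) were anesthetised with 1.5% isoflurane in oxygen. Radioligand (166 ± 49 µCi; 826 ± 205 mCi/µmol) was given iv via tail-vein cannula. At 30 min, blood was taken by cardiac puncture and brain excised. Parent was quantified by reversed-phase radio-HPLC with γ-counting. Brain/plasma parent ratios were compared across groups (mean ± SEM).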

P-gp [3] = target: P-gp (Homo sapiens, UniProt P08183); assay: Human PET imaging at baseline and during tariquidar infusion; format: in vivo
P-gp (Homo sapiens, UniProt P08183), sequence (P08183 whole entry, the tested form may be a part): as the sequence (P08183 whole entry) above
In short: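 Radioligand was given as a 376 ± 8 MBq bolus, followed by a 2-h dynamic PET with arterial sampling and HPLC metabolite separation. VT came from a three-tissue model including the acid metabolite, in six central regions. Paired one-tailed t-test.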

P-gp [4] = details: rats pretreated with tariquidar; ref Choi et al., 2016; cited from earlier work

Structure (SMILES): COc1ccccc1N1CCN(CCN(C(=O)C2CCC(F)CC2)c2ccccn2)CC1 (stereo not shown) [FCWAY]
- Percent Inhibition (%) of the fluorescent substrate (BCRP (ABCG2); 20 uM): 6.8%
- Percent Inhibition (%) of the fluorescent substrate (BCRP (ABCG2); 50 uM): 8.6%
- Substrate status for transporter (in vitro substrate inhibition) (BCRP (ABCG2); BCRP overexpressing human cancer cells): weak substrate
- Percent Inhibition (%) of the fluorescent substrate (P-gp (ABCB1); 20 uM): 0.8%
- Percent Inhibition (%) of the fluorescent substrate (P-gp (ABCB1); 50 uM): 4.0%
- Substrate status for transporter (in vitro substrate inhibition) (P-gp (ABCB1); P-gp overexpressing human cancer cells): weak substrate
- Percent Inhibition (%) of the fluorescent substrate (MRP1 (ABCC1); 20 uM): 3.1%
- Percent Inhibition (%) of the fluorescent substrate (MRP1 (ABCC1); 50 uM): 5.4%
- Substrate status for transporter (in vitro substrate inhibition) (MRP1 (ABCC1); MRP1 overexpressing human cancer cells): weak substrate

Structure (SMILES): COc1ccccc1N1CCN(CCN(C(=O)c2ccc(F)cc2)c2ccccn2)CC1 [MPPF, reference compound]
- Percent Inhibition (%) of the fluorescent substrate (MRP1 (ABCC1); 20 uM): 13.1%
- Percent Inhibition (%) of the fluorescent substrate (MRP1 (ABCC1); 50 uM): 19.9%

Structure (SMILES): COc1ccccc1N1CCN(CCN(C(=O)C2CCC([18F])CC2)c2ccccn2)CC1 (stereo not shown) [^18F-FCWAY]
- Time of peak uptake in brain ([1]; with disulfiram administration): five to seven
- Time of peak in brain after injection ([1]; without disulfiram): one to three
- Brain uptake (brain to plasma ratio) in comparison to wild type mice (P-gp [2]): increased
- Peak brain radioactivity uptake (P-gp [3]; baseline, after bolus injection, healthy subjects): around 3 SUV
- Change of non-displaceable binding potential (BPND) after tariquidar (P-gp [3]; i.v. tariquidar treatment, n=8): changed insignificantly
- Increase in mean distribution volume (VT) with tariquidar treatment (P-gp [3]; tariquidar 2 or 4 mg/kg iv infusion, six brain regions, n=8): 60–100%

Structure (SMILES): O=C(O)[C@H]1CC[C@H]([18F])CC1 [^18F-FC]
- Estimated concentration in brain as percent of that of the parent radioligand (P-gp [3]; during most of the scan, radiometabolite): 2–3%
- Concentration in brain compared to the total radioactivity (P-gp [3]; estimated by compartmental modeling, radiometabolite): ~ 5%

Structure (SMILES): COc1ccccc1N1CCN(CCN(C(=O)C2CCC(C[18F])CC2)c2ccccn2)CC1 (stereo not shown) [^18F-Mefway]
- Increase of brain uptake after tariquidar pretreatment (P-gp [4]): 1.6 fold

Structure (SMILES): CNC(=O)C(CCN1CCC(O)(c2ccc(Cl)cc2)CC1)(c1ccccc1)c1ccccc1 [dLop, desmethyl-loperamide, reference compound]
- Percent Inhibition (%) of the fluorescent substrate (P-gp (ABCB1); 20 uM): 10.0%
- Percent Inhibition (%) of the fluorescent substrate (P-gp (ABCB1); 50 uM): 25.0%

Reference: PMC4928098 (NeuroImage, 2016)
